These results are taken from ChEMBL document CHEMBL1133953, “Modulation of human mammary cell sensitivity to paclitaxel by new quinoline sulfonamides” (Bioorg Med Chem Lett, 2001).

pIC50: −log10 of the molar value. “And” between values parts separate entries of the source, which are not always exact repeats. Identical values can stand only once.

Assay [1] relates to MDA-MB-435. The experiment in a line: Inhibition of LCC6-MDR human breast carcinoma cell line growth was determined at 5 uM; No growth inhibition. The format is functional, cell-based.
In assay [2] the test system is MDA-MB-435. The assay can be described thus: Inhibition of LCC6-MDR human breast carcinoma cell line growth was determined at 1 uM; No growth inhibition. The format is functional, cell-based.
The subject of assay [3] is MDA-MB-435. The experiment in a line: Cytotoxicity against paclitaxel sensitive LCC6-WT-human breast carcinoma cell line. The format is functional, cell-based.
The subject of assay [4] is MDA-MB-435. The experiment in a line: Cytotoxicity against paclitaxel resistant LCC6-MDR-MDR1 transfected cell line. The format is functional, cell-based. The settings on record: Homo sapiens.
The subject of assay [5] is MDA-MB-435. The assay can be described thus: Percent reduction of inhibitory concentration against LCC6-MDR human breast cancer cell line at 5 uM concentration. The following applies: for Reduction: in the assay text read “at 1 uM concentration” for “at 5 uM concentration”. The format is functional. In short, it runs like this: (§1)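 Paclitaxel was tested against MDR1-transfected LCC6-MDR cells while co-administered with each reversal agent at fixed concentrations (four levels overall). Paclitaxel IC50 was determined under each condition. Percent IC50 reduction, taken as reversal activity, was calculated relative to paclitaxel alone.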

The test system of assay [6] is MDA-MB-435. The assay can be described thus: Percent reduction of inhibitory concentration against LCC6-MDR human breast cancer cell line at 1 uM concentration.
For assay [7], the system named is MDA-MB-435. The assay can be described thus: Reversal activity against LCC6-MDR human breast carcinoma cell line. The format is functional. In a few lines:
as §1

Assay [8] has as its system MDA-MB-435. The assay can be described thus: Inhibitory concentration against LCC6-MDR human breast cancer cell line. The format is functional, cell-based. In short, it runs like this: as §1
In assay [9] the test system is MDA-MB-435. The assay can be described thus: Inhibition of LCC6-MDR-MDR1 transfected cell line growth was determined at 10 uM. The format is functional. The settings on record: Homo sapiens.
The subject of assay [10] is MDA-MB-435. The assay can be described thus: Inhibition of LCC6-WT-human breast carcinoma cell line growth was determined at 10 uM. The format is functional.

Take `CC(=O)O[C@H]1C(=O)[C@@]2(C)C([C@H](OC(=O)c3ccccc3)[C@]3(O)C[C@H](OC(=O)[C@H](O)[C@@H](NC(=O)c4ccccc4)c4ccccc4)C(C)=C1C3(C)C)[C@]1(OC(C)=O)CO[C@@H]1C[C@@H]2O.COc1cc(NC(C)CCCNS(=O)(=O)c2ccc3ccccc3c2)c2ncccc2c1` (some centres undefined) [listing 1 of 2 here]: the inhibition entry in the assay with MDA-MB-435 [1] and in the assay with MDA-MB-435 [2] was “No inhibition” each time.
With `O=S(=O)(c1ccc2ccccc2c1)N(CCCCCCNc1ccnc2cc(Cl)ccc12)Cc1ccccc1`, the pIC50 in the assay on MDA-MB-435 [3] was 5.77; in the assay with MDA-MB-435 [4] it was 5.70.
In the case of `CC(=O)O[C@H]1C(=O)[C@@]2(C)C([C@H](OC(=O)c3ccccc3)[C@]3(O)C[C@H](OC(=O)[C@H](O)[C@@H](NC(=O)c4ccccc4)c4ccccc4)C(C)=C1C3(C)C)[C@]1(OC(C)=O)CO[C@@H]1C[C@@H]2O.COc1cc(NC(C)CCCNS(=O)(=O)c2ccc3ccccc3c2)c2ncccc2c1` (some centres undefined) [listing 2 of 2 here], in the assay with MDA-MB-435 [5], the IC50 reduction worked out at 97% and the Reduction was determined as 36%.
Take `CC(=O)O[C@H]1C(=O)[C@@]2(C)C([C@H](OC(=O)c3ccccc3)[C@]3(O)C[C@H](OC(=O)[C@H](O)[C@@H](NC(=O)c4ccccc4)c4ccccc4)C(C)=C1C3(C)C)[C@]1(OC(C)=O)CO[C@@H]1C[C@@H]2O.COc1cc(NC(C)CCCN(Cc2ccccc2)S(=O)(=O)c2ccc3ccccc3c2)c2ncccc2c1` (some centres undefined) [listing 1 of 2 here]: in the assay with MDA-MB-435 [6], the Reduction is given as 55%. Besides, the IC50 reduction in the assay with MDA-MB-435 [5] turned out to be 96%.
Consider `CC(=O)O[C@H]1C(=O)[C@@]2(C)C([C@H](OC(=O)c3ccccc3)[C@]3(O)C[C@H](OC(=O)[C@H](O)[C@@H](NC(=O)c4ccccc4)c4ccccc4)C(C)=C1C3(C)C)[C@]1(OC(C)=O)CO[C@@H]1C[C@@H]2O.O=S(=O)(c1ccc2ccccc2c1)N(CCCCCCNc1ccnc2cc(Cl)ccc12)Cc1ccccc1` (some centres undefined) [listing 1 of 2 here], for which the Reversal activity with MDA-MB-435 [7] stood at 99%. For the same molecule, the IC50 reduction in the assay on MDA-MB-435 [5] was 99% and 54% and 39%.
For the molecule `CC(=O)O[C@H]1C(=O)[C@@]2(C)C([C@H](OC(=O)c3ccccc3)[C@]3(O)C[C@H](OC(=O)[C@H](O)[C@@H](NC(=O)c4ccccc4)c4ccccc4)C(C)=C1C3(C)C)[C@]1(OC(C)=O)CO[C@@H]1C[C@@H]2O.O=S(=O)(c1ccc2ccccc2c1)N(CCCCNc1ccnc2cc(Cl)ccc12)Cc1ccccc1` (some centres undefined) [listing 1 of 2 here], the inhibition result in the assay with MDA-MB-435 [1] and in the assay on MDA-MB-435 [2] was “No inhibition” throughout.
With `CC(=O)O[C@H]1C(=O)[C@@]2(C)C([C@H](OC(=O)c3ccccc3)[C@]3(O)C[C@H](OC(=O)[C@H](O)[C@@H](NC(=O)c4ccccc4)c4ccccc4)C(C)=C1C3(C)C)[C@]1(OC(C)=O)CO[C@@H]1C[C@@H]2O.COc1cc(NC(C)CCCN(Cc2ccccc2)S(=O)(=O)c2ccc3ccccc3c2)c2ncccc2c1` (some centres undefined) [listing 2 of 2 here], the inhibition result in the assay on MDA-MB-435 [1] and in the assay on MDA-MB-435 [2] was “No inhibition” each time.
As to `CC(=O)O[C@H]1C(=O)[C@@]2(C)[C@H]([C@H](OC(=O)c3ccccc3)[C@]3(O)C[C@H](OC(=O)[C@H](O)[C@@H](NC(=O)c4ccccc4)c4ccccc4)C(C)=C1C3(C)C)[C@]1(OC(C)=O)CO[C@@H]1C[C@@H]2O` [PACLITAXEL], the results for the pIC50 in the assay on MDA-MB-435 [3], in the assay with MDA-MB-435 [4] and in the assay with MDA-MB-435 [8] were 8.10, 6.21 and 6.31, respectively. The molecule further gave an IC50 reduction with MDA-MB-435 [5] of 0%.
Consider `O=S(=O)(c1ccc2ccccc2c1)N(CCCCNc1ccnc2cc(Cl)ccc12)Cc1ccccc1`, for which the pIC50 with MDA-MB-435 [3] and in the assay on MDA-MB-435 [4] was less than 5.00 each time. The inhibition at 10 µM with MDA-MB-435 [9] was 3%; with MDA-MB-435 [10] it was 6%.
In the assay on MDA-MB-435 [5], `CC(=O)O[C@H]1C(=O)[C@@]2(C)C([C@H](OC(=O)c3ccccc3)[C@]3(O)C[C@H](OC(=O)[C@H](O)[C@@H](NC(=O)c4ccccc4)c4ccccc4)C(C)=C1C3(C)C)[C@]1(OC(C)=O)CO[C@@H]1C[C@@H]2O.O=S(=O)(c1ccc2ccccc2c1)N(CCCCNc1ccnc2cc(Cl)ccc12)Cc1ccccc1` (some centres undefined) [listing 2 of 2 here] displayed an IC50 reduction of 99% and a Reduction of 70%.
Turning to `CC(=O)O[C@H]1C(=O)[C@@]2(C)C([C@H](OC(=O)c3ccccc3)[C@]3(O)C[C@H](OC(=O)[C@H](O)[C@@H](NC(=O)c4ccccc4)c4ccccc4)C(C)=C1C3(C)C)[C@]1(OC(C)=O)CO[C@@H]1C[C@@H]2O.O=S(=O)(c1ccc2ccccc2c1)N(CCCCCCNc1ccnc2cc(Cl)ccc12)Cc1ccccc1` (some centres undefined) [listing 2 of 2 here], the inhibition entry in the assay on MDA-MB-435 [1] and with MDA-MB-435 [2] was “No inhibition” each time.
As for `COc1cc(NC(C)CCCN(Cc2ccccc2)S(=O)(=O)c2ccc3ccccc3c2)c2ncccc2c1` (centres undefined), the pIC50 in the assay with MDA-MB-435 [3] and with MDA-MB-435 [4] was less than 5.00 each time. The results for the inhibition at 10 µM in the assay on MDA-MB-435 [9] and in the assay with MDA-MB-435 [10] were 8% and 0%, respectively.
In the case of `COc1cc(NC(C)CCCNS(=O)(=O)c2ccc3ccccc3c2)c2ncccc2c1` (centres undefined), the pIC50 in the assay with MDA-MB-435 [3] and in the assay on MDA-MB-435 [4] was less than 5.00 in each case. In addition, the inhibition at 10 µM with MDA-MB-435 [9] is 8%; in the assay with MDA-MB-435 [10] it was 16%.

The term inhibition denotes the drop in the measured response relative to a control, in per cent. What is called pIC50 is the IC50 on a negative log10 scale, so that one unit is a factor of ten. A high value points to a small IC50.
